Runt-SMMHC FRET: Runt domain-CBFb-SMMHC interaction inhibition | Q01196+Q13951 | Cerulean-Runt/Venus-CBFb-SMMHC FRET ratio 530/480, 1 h | inhibition, % at 20 µM | 220,000 compounds, 0.74% hits | AID 1434;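 active means mean inhibition across duplicate retests at 20 µM reaching about 50%, limit read from the data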;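 further: 0% = DMSO wells and 100% = wells with excess untagged CBFb-SMMHC; inhibitors lower the FRET ratio by blocking Runt binding to CBFb-SMMHC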
PERK inhibitor: blocks human PERK kinase; Q9NZJ5; 220,000 compounds, 0.17% hits; inhibition, % at 5.6 µM; CHO PERK-DD fusion, SEAP luminescence translation reporter;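 active means inhibition above the mean inhibition of all tested compounds plus 3 SD, set separately per screening campaign, cut at about 2.9% in these data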;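 further: PERK kinase domain activated by AP20187 dimerizer at 100 nM; 0% = DMSO with dimerizer and 100% = rapamycin at 8.4 µM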
RanGTP-Impb inh: disruptors of Ran-importin-beta complex formation – biochemical, FRET, CFP-Ran, YFP-importin-beta, homogeneous, primary screen | cell-free CFP-Ran/YFP-importin-beta FRET ratio | 300,000 compounds, 1.1% hits | inhibition, % (test concentration not listed);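 active means more than half of the replicate wells show a fall in the fluorescence ratio signal beyond about 16%, limit read from the data, passing the limit was not always enough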;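 further: 0% = DMSO wells and 100% = Ran loaded with GDP instead of GTP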
Hck Nef HTS: inhibitors of human Hck kinase activated by Nef. P08631. 220,000 compounds, 0.68% hits. Recombinant Hck-YEEI plus Nef, Z-Lyte FRET kinase assay. inhibition, % at 20 µM;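 active means Hck-Nef kinase inhibition above about 50%, limit read from the data; inactive means inhibition below that limit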;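 further: 0% = DMSO with Hck plus Nef and 100% = Hck alone without Nef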
Runt-CBFb FRET: inhibitors of human RUNX1 Runt domain binding to CBFb. Q01196+Q13951. Cerulean-Runt/Venus-CBFb FRET ratio 530/480, 1 h. inhibition, % at 20 µM. 220,000 compounds, 0.46% hits. AID 1496;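 active means inhibition over about 50% at 20 µM in the single-dose screen, limit read from the data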;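 further: 0% = DMSO wells and 100% = excess unlabeled CBFb competitor control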
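Doses: 20 µM compound in 1% DMSO | Material: Cerulean-labeled Runt domain protein | Amount: Each fluorescent fusion protein 100 nM | Schedule: Two 1 h room-temperature incubations shielded from light | Measured by: FRET fluorescence | Evaluation: Loss of energy transfer signal | Controls: Unlabeled CBFb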
eIF4E 4G PPI: blocks eIF4E binding to eIF4G. P63073+Q04637. AID 782. TR-FRET eIF4E-eIF4GI(517-606) binding, 2 h. inhibition, % at 21.7 µM. 220,000 compounds, 0.37% hits;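 active means inhibition above about 30%, limit read from the data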;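 further: 0% = full FRET control wells and 100% = background wells lacking eIF4GI fragment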
Target sequence (P63073 whole entry, looked up, the tested form may be a part): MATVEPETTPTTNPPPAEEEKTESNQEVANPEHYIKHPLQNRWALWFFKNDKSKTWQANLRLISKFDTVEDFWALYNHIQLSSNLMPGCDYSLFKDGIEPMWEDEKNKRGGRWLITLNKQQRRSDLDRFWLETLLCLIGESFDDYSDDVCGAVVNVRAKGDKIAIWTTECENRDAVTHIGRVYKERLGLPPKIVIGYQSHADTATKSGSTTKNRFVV
Target sequence (Q04637 whole entry, looked up, the tested form may be a part): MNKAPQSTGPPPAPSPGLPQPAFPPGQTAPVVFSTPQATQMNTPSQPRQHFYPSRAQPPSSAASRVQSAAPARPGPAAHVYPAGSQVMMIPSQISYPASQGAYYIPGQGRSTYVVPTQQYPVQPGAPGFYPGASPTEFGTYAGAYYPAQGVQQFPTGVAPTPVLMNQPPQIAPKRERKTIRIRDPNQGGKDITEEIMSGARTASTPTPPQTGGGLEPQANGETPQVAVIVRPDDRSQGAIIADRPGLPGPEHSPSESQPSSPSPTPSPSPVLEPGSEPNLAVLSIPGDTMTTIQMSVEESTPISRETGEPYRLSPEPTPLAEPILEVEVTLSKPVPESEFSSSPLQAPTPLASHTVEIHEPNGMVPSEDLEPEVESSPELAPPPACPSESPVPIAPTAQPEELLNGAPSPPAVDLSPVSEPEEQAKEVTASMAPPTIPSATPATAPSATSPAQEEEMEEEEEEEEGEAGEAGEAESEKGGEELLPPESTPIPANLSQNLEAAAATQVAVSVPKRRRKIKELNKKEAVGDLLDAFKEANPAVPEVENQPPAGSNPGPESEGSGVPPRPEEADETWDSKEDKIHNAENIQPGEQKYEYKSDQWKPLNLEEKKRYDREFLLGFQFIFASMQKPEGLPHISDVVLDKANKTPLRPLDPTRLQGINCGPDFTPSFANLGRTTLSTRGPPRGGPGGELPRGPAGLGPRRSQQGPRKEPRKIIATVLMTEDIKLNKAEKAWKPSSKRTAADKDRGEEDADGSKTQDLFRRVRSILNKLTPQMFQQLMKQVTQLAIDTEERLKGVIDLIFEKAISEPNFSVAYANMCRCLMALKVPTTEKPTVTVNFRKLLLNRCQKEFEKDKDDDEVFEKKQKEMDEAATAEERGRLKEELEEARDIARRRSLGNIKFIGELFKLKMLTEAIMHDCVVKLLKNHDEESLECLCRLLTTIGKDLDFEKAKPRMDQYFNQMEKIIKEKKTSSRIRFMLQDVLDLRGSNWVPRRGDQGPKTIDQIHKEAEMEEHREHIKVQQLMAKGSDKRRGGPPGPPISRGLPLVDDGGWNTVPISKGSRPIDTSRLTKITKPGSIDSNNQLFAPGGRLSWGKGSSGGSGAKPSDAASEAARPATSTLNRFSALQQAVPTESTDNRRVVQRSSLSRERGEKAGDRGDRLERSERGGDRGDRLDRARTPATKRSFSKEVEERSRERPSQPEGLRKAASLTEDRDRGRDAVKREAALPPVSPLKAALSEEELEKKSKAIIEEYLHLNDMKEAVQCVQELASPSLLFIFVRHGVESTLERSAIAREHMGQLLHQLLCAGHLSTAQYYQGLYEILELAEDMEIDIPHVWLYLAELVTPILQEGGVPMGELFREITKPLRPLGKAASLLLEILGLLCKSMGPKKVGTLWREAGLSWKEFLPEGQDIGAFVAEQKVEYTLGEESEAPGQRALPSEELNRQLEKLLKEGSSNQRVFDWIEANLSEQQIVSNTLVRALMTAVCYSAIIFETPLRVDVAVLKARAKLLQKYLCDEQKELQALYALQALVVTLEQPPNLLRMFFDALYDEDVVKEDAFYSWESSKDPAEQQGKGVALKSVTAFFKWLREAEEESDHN
Hck-Nef confirm: Hck-Nef kinase inhibition, confirmation. shares compounds with Hck Nef HTS. Recombinant Hck-YEEI:Nef, Z-Lyte FRET kinase assay. calls only at 10 µM. 1,300 compounds, 28% hits. AID 463188;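 active means average inhibition of at least 50%, with Z-scores no higher than 3 in both the phospho-tyrosine peptide and fluorescence counterscreens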
Starred values were filed as active, the others as inactive; i = inactive; . = no result given; + = active, no number. This is a sample that favours compounds with a hit; in the whole collection about 2.2% have one here.

SMILES	Runt-SMMHC FRET	PERK inhibitor	RanGTP-Impb inh	Hck Nef HTS	Runt-CBFb FRET	eIF4E 4G PPI	Hck-Nef confirm
O=C(Cc1ccccc1)N1CCN(Cc2ccccc2Cl)CC1	.	.	6.7	.	.	.	.
Cc1nn(CC(C)C)c(Cl)c1C(=O)O	1.4	-0.3	-2.0	0.0	-1.1	-0.2	.
COc1cc2[nH]c(C(=O)N3CCC4(CC3)OCCO4)cc2c(OC)c1OC	.	.	5.1	.	.	.	.
Cc1ccc2c(c1)=NC(=O)/C(=C/c1c(O)[nH]c(=O)[nH]c1=O)C=2	-2.4	1.1	-3.3	64.6*	25.9	-2.2	+
CN1C(=O)C(=Cc2coc3ccccc3c2=O)C(=O)N(C)C1=O	-1.2	-0.7	-1.6	80.7*	0.2	0.1	+
C1=C(CCNCc2ccccc2)CCCC1	9.2	0.0	-4.0	-20.5	1.7	-2.5	.
CCCCCn1c(=O)c(C(=O)NCc2ccco2)c(O)c2ccccc21	2.6	0.4	1.2	20.7	0.8	-0.2	.
O=C1NC(=O)C(=Cc2coc3ccc(O)cc3c2=O)C(=O)N1	-8.6	0.7	-2.2	78.2*	6.7	4.1	+
CC1CC(C)CN(CC(=O)c2ccc(OC(F)F)cc2)C1 (configuration not stated)	0.4	0.7	1.3	3.4	0.4	3.7	.
C=CCN1C(=O)NC(=O)/C(=C/C=C/c2ccccc2)C1=O	34.3	2.1	3.1	50.9*	25.0	1.9	i
COCCNC(=O)c1c(N)n(CCC(C)C)c2nc3ccccc3nc12	59.0*	-1.1	81.5*	64.1*	42.9	2.0	i
O=S(=O)(c1ccc(F)cc1)N1CN2CCN(C2)C1	.	.	1.1	.	.	.	.
COC(=O)C1=C(c2cccc(OC)c2OC)C[C@@H]2CC[C@H]1N2C(=O)NCc1cccc2ccccc12	.	.	2.5	.	.	.	.
Cc1cc(/C=C2\C(=O)NC(=O)N(Cc3ccco3)C2=O)c(C)n1-c1ccc(C(=O)O)cc1	-13.3	1.0	4.6	50.2*	-5.3	0.6	i
CCN1C(=O)/C(=C/c2ccc3c(c2)CCN3CCCCl)C(=O)NC1=S	5.4	-0.1	24.8	55.1*	7.7	9.0	+
CN1C(=O)/C(=C/C=C/c2ccco2)C(=O)NC1=S	7.5	-0.7	-5.3	53.7*	18.4	6.6	i
O=C1NC(=O)N(CCc2ccc(F)cc2)C(=O)/C1=C\C=C\c1ccccc1	4.0	0.8	.	26.9	5.1	-2.0	.
O=C1NC(=S)N(C2CC2)C(=O)/C1=C/c1ccc2c(c1)CCN2CCCCl	1.2	0.7	0.6	23.8	7.6	16.9	.
C=CCNC(=O)c1c(N)n(CCN2CCOCC2)c2nc3ccccc3nc12	43.7	-1.2	80.1*	50.1*	81.2*	0.7	.
O=c1oc2ccccc2c(O)c1C(c1ccc([N+](=O)[O-])cc1)c1c(O)c2ccccc2oc1=O	9.6	1.5	-2.2	72.9*	15.8	8.4	+
CN1CCC(C)(O)C2CCCCC21 (configuration not stated)	0.4	-0.2	-1.0	23.4	1.3	1.7	.
Cc1cccc(C)c1OC(=O)Cc1ccccc1	1.1	0.9	0.1	27.0	-0.9	0.7	.

Screening results deposited in PubChem BioAssay by several laboratories.
